From ChEMBL document CHEMBL4196071, “Discovery of tetrahydrocarbazoles with potent hypoglycemic and hypolipemic activities” (Eur J Med Chem, 2018)
Active and inactive are the calls of the source. The calls are words filed in the database; no cut-off is given here.

Columns and labels:
[1] = molecular target: T1, AMP-activated protein kinase, AMPK (Homo sapiens) (UniProt P54646+O43741+P54619+Q9UGJ0+Q9Y478+Q13131+Q9UGI9); assay: Activation of AMPK in human HepG2 cells assessed as induction of glucose consumption at 10 uM treated over 24 hrs by glucose oxidase method relative to control; format: cell-based
Procedure, shortened: (§1)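 HepG2 cells kept in DMEM (25 mM D-glucose) with 10% serum at 37 °C, 5% CO2. At 80-90% confluence the medium was switched to serum-free RPMI-1640 with 11.1 mM glucose and 0.2% BSA. Compounds in DMSO (0.5% v/v vehicle control) were given for 24 h. Medium glucose was read by glucose oxidase; consumption = cell-free blank wells minus cell wells. Student's t test against control.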

Mus musculus [2] = assay: Hypoglycemic activity in db/db mouse assessed as decrease in blood glucose level at 30 mg/kg, po treated for 1 week measured at 3 hrs post last dose (reference value: 0.0 +/- 8.6%); format: functional; set-up: scale not given: the % may be the effect or the level left
Mus musculus [3] = assay: Toxicity in db/db mouse assessed as increase in body weight at 30 mg/kg, po treated for 1 to 3 weeks measured at 3 hrs post last dose relative to control; format: organism-based; settings: in vivo
Mus musculus [4] = assay: Hypolipemic activity in db/db mouse assessed as plasma fasting triglyceride level at 30 mg/kg, po treated for 3 consecutive weeks (reference value: 0.70 to 0.97 mM); format: functional
Mus musculus [5] = assay: Hypoglycemic activity in db/db mouse assessed as decrease in blood glucose level at 30 mg/kg, po administered as single dose measured at 3 hrs post last dose (reference value: 0.0 +/- 4.1%); format: functional; set-up: scale not given: the % may be the effect or the level left
Mus musculus [6] = assay: Hypoglycemic activity in db/db mouse assessed as decrease in blood glucose level at 30 mg/kg, po treated for 2 week measured at 3 hrs post last dose (reference value: 0.0 +/- 4.0%); format: functional; set-up: scale not given: the % may be the effect or the level left
Mus musculus [7] = assay: Hypolipemic activity in db/db mouse assessed as total plasma cholesterol level at 30 mg/kg, po treated for 3 consecutive weeks (reference value: 6.05 to 6.98 mM); format: functional
Mus musculus [8] = assay: Hypoglycemic activity in db/db mouse assessed as decrease in blood glucose level at 30 mg/kg, po treated for 3 week measured at 3 hrs post last dose (reference value: 0.0 +/- 6.8%); format: functional; set-up: scale not given: the % may be the effect or the level left
HepG2 [9] = assay: Activation of AMPKalpha in human HepG2 cells assessed as ACC phosphorylation at Ser79 residue at 10 uM by Western blot analysis; format: cell-based
Procedure, shortened: (§2)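 HepG2 cells were treated at 10 μM and lysed in pH 7.5 Tris buffer containing NaF, β-glycerophosphate, EDTA/EGTA, Triton X-100 and protease inhibitors, then cleared at 10,000 × g for 30 min at 4 °C. Equal lysate volumes were run on 8% SDS-PAGE and transferred to PVDF. Blots were probed for p-AMPKα (Thr172) and p-ACC (Ser79) with HRP secondary antibodies.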

HepG2 [10] = assay: Induction of AMPKalpha phosphorylation at Thr172 residue in human HepG2 cells at 10 uM by Western blot analysis; format: cell-based; procedure, shortened: as §2
[11] = molecular target: T1, AMP-activated protein kinase, AMPK (Homo sapiens); assay: Activation of AMPK in human HepG2 cells assessed as induction of glucose consumption at 0.1 uM treated over 24 hrs by glucose oxidase method relative to control; format: cell-based; procedure, shortened: as §1
[12] = molecular target: T1, AMP-activated protein kinase, AMPK (Homo sapiens); assay: Activation of AMPK in human HepG2 cells assessed as induction of glucose consumption treated over 24 hrs by glucose oxidase method; format: cell-based; procedure, shortened: as §1
[13] = molecular target: T1, AMP-activated protein kinase, AMPK (Homo sapiens); assay: Activation of AMPK in human HepG2 cells assessed as induction of glucose consumption at 1 uM treated over 24 hrs by glucose oxidase method relative to control; format: cell-based; procedure, shortened: as §1
[14] = molecular target: T1, AMP-activated protein kinase, AMPK (Homo sapiens); assay: Activation of AMPK in human HepG2 cells assessed as induction of glucose consumption at 1 mM treated over 24 hrs by glucose oxidase method relative to control; format: cell-based; procedure, shortened: as §1
Rattus norvegicus [15] = assay: Clearance in Sprague-Dawley rat at 5 mg/kg, iv by LC/MS/MS analysis; format: ADME, organism-based; settings: in vivo
Procedure, shortened: (§3)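 SD rats, three male and three female. Given iv at 5 mg/kg and intragastric at 20 mg/kg; the oral dose went by gavage in 20% 1,2-propanediol/80% water. Heparinized blood was sampled over 32 h post dose. Plasma was extracted with EtOAc and measured by LC/MS/MS. Non-compartmental analysis gave the PK parameters (n = 6).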

[16] = AUC (0 to t) in Sprague-Dawley rat at 20 mg/kg, ig by LC/MS/MS analysis; format: ADME, organism-based; settings: in vivo, po; procedure, shortened: as §3
[17] = AUC (0 to t) in Sprague-Dawley rat at 5 mg/kg, iv by LC/MS/MS analysis; format: ADME, organism-based; settings: in vivo; procedure, shortened: as §3
Rattus norvegicus [18] = assay: Volume of distribution in Sprague-Dawley rat at 5 mg/kg, iv by LC/MS/MS analysis; format: ADME, organism-based; settings: in vivo; procedure, shortened: as §3
Rattus norvegicus [19] = assay: Clearance in Sprague-Dawley rat at 20 mg/kg, ig by LC/MS/MS analysis; format: ADME, organism-based; settings: in vivo, po; procedure, shortened: as §3
Rattus norvegicus [20] = assay: Half life in Sprague-Dawley rat at 5 mg/kg, iv by LC/MS/MS analysis; format: ADME, organism-based; settings: in vivo; procedure, shortened: as §3
[21] = Bioavailability in Sprague-Dawley rat at 20 mg/kg, ig by LC/MS/MS analysis; format: ADME, organism-based; settings: in vivo, po; procedure, shortened: as §3
Mus musculus [22] = assay: Potency index, ratio of test compound to GY3 hypoglycemic activity in db/db mouse assessed as decrease in blood glucose level at 30 mg/kg, po treated for 3 week measured at 3 hrs post last dose; format: functional
[23] = AUC (0 to infinity) in Sprague-Dawley rat at 5 mg/kg, iv by LC/MS/MS analysis; format: ADME, organism-based; set-up: dose 5 mg/kg, route intravenous, time infinity; settings: in vivo; procedure, shortened: as §3
Rattus norvegicus [24] = assay: Volume of distribution in Sprague-Dawley rat at 20 mg/kg, ig by LC/MS/MS analysis; format: ADME, organism-based; settings: in vivo, po; procedure, shortened: as §3
Rattus norvegicus [25] = assay: Half life in Sprague-Dawley rat at 20 mg/kg, ig by LC/MS/MS analysis; format: ADME, organism-based; settings: in vivo, po; procedure, shortened: as §3
[26] = Tmax in Sprague-Dawley rat at 20 mg/kg, ig by LC/MS/MS analysis; format: ADME, organism-based; settings: in vivo, po; procedure, shortened: as §3
[27] = AUC (0 to infinity) in Sprague-Dawley rat at 20 mg/kg, ig by LC/MS/MS analysis; format: ADME, organism-based; set-up: dose 20 mg/kg, route intragastric, time infinity; settings: in vivo, po; procedure, shortened: as §3
[28] = Cmax in Sprague-Dawley rat at 20 mg/kg, ig by LC/MS/MS analysis; format: ADME, organism-based; set-up: dose 20 mg/kg, route intragastric; settings: in vivo, po; procedure, shortened: as §3

O=C(O)C1CCc2c(c3cc(OCc4ccccc4)ccc3n2C(=O)c2ccc(F)cc2)C1 (centres undefined)
Activity [1]: 75.2%

CCc1ccc(CCOc2ccc(CC3SC(=O)NC3=O)cc2)nc1 (centres undefined) [PIOGLITAZONE]
Activity (Mus musculus [2]): 37.1%
Activity (Mus musculus [3]): 16.3%
Activity (Mus musculus [4]): 0.51 mM
Activity (Mus musculus [5]): 21.9%
Activity (Mus musculus [6]): 34.5%
Activity (Mus musculus [7]): 7.89 mM
Activity (Mus musculus [8]): 37.4%

N#Cc1ccc(COc2ccc3c(c2)c2c(n3C(=O)c3ccc(Cl)cc3)CCC(C(=O)O)C2)cc1 (centres undefined)
Activity (HepG2 [9]): Active
Activity [1]: 50.2 to 72.8%
Activity (HepG2 [10]): Active
Activity [11]: 9.65%
Activity [12]: Dose-dependent effect
Activity [13]: 26.8%

Cc1c(CC(=O)O)c2cc(OCc3ccccc3)ccc2n1C(=O)c1ccc(Cl)cc1
Activity (Mus musculus [2]): 25.7%
Activity (Mus musculus [3]): 8.5%
Activity (Mus musculus [4]): 0.79 mM
Activity (Mus musculus [5]): 32.9%
Activity (Mus musculus [6]): 30.3%
Activity (Mus musculus [7]): 7.78 mM
Activity (Mus musculus [8]): 13.5%

O=C(O)C1CCc2c(c3cc(OCc4ccccc4)ccc3n2Cc2ccc(F)cc2)C1 (centres undefined)
Activity [1]: 34.3%

O=C(O)C1CCc2c(c3cc(OCc4ccccc4)ccc3n2Cc2ccc(Cl)cc2)C1 (centres undefined)
Activity [1]: 32.7%

COc1ccc2c(c1)c1c(n2C(=O)c2ccc(Cl)cc2)CCC(C(=O)O)C1 (centres undefined)
Activity [1]: 50.5%

O=C(O)c1ccccc1-c1ccc(Cn2c3c(c4cc(OCc5ccccc5)ccc42)CC(C(=O)O)CC3)cc1 (centres undefined)
Activity [1]: 27.5%

CC(Oc1ccc2c(c1)c1c(n2C(=O)c2ccc(Cl)cc2)CCC(C(=O)O)C1)c1ccccc1 (centres undefined)
Activity (HepG2 [9]): Active
Activity [1]: 62.1 to 68.7%
Activity (HepG2 [10]): Active
Activity [11]: 4.89%
Activity [12]: Dose-dependent effect
Activity [13]: 32.2%

Cc1nc(C)c(COc2ccc3c(c2)c2c(n3C(=O)c3ccc(Cl)cc3)CCC(C(=O)O)C2)nc1C (centres undefined)
Activity (HepG2 [9]): Active
Activity [1]: 47.5%
Activity (HepG2 [10]): Active

O=C(O)C1CCc2c(c3cc(OCc4ccccc4)ccc3n2S(=O)(=O)c2ccc(Cl)cc2)C1 (centres undefined)
Activity (Mus musculus [2]): 28.9%
Activity (Mus musculus [3]): 3.7%
Activity [1]: 64.5%
Activity (Mus musculus [4]): 0.99 mM
Activity (Mus musculus [5]): 15.5%
Activity (Mus musculus [6]): 16.3%
Activity (Mus musculus [7]): 6.91 mM
Activity (Mus musculus [8]): 14.3%

CN(C)C(=N)NC(=N)N
Activity [14]: 60.4 to 63.7%

Cc1ccc(Cn2c3c(c4cc(OCc5ccccc5)ccc42)CC(C(=O)O)CC3)cc1 (centres undefined)
Activity [1]: 42.2%

O=C(O)C1CCc2c(c3cc(OCc4ccccc4)ccc3n2C(=O)c2ccc(Cl)cc2)C1 (stereo in doubt; (+)-7a)
Activity (HepG2 [9]): Active
Activity [1]: 55.3 to 60.6%
Activity (HepG2 [10]): Active
Activity [11]: 1.79%
Activity [12]: Dose-dependent effect
Activity [13]: 27.3%

O=C(O)C1CCc2c(c3cc4c(cc3n2C(=O)c2ccc(Cl)cc2)OCO4)C1 (centres undefined)
Activity [1]: 55.1%

O=C(O)C1CCc2c(c3cc4c(cc3n2S(=O)(=O)c2ccc(Cl)cc2)OCO4)C1 (centres undefined)
Activity [1]: 47.5%

O=C(O)C1CCc2c(c3cc(OCc4ccccc4)ccc3n2Cc2ccccc2)C1 (centres undefined)
Activity [1]: 30.4%

O=C(O)C1CCc2c(c3cc(OCc4ccccn4)ccc3n2C(=O)c2ccc(Cl)cc2)C1 (centres undefined)
Activity [1]: 47.5%

COc1ccc(S(=O)(=O)n2c3c(c4cc5c(cc42)OCO5)CC(C(=O)O)CC3)cc1 (centres undefined)
Activity [1]: 40.3%

COc1ccc(S(=O)(=O)n2c3c(c4cc(OCc5ccccc5)ccc42)CC(C(=O)O)CC3)cc1 (centres undefined)
Activity [1]: 60.3%

O=C(O)C1CCc2c(c3cc(OCc4ccccc4)ccc3n2C(=O)c2ccc(Cl)cc2)C1 (stereo in doubt; 7a) [listing 1 of 2 here]
CL (Rattus norvegicus [15]): 0.07 L/h/kg
Activity (Mus musculus [2]): 29.3%
AUC(0-t) [16]: 32 µg·h/mL
AUC(0-t) [17]: 39.6 µg·h/mL
Vd (Rattus norvegicus [18]): 2.7 L/kg
Activity (Mus musculus [3]): 10.4%
CL (Rattus norvegicus [19]): 0.45 L/h/kg
Activity (Mus musculus [4]): 0.54 mM
t1/2 (Rattus norvegicus [20]): 7.2 h
bioavailability [21]: 20.2%
Ratio (Mus musculus [22]): 2
Activity (Mus musculus [5]): 30.6%
Activity (Mus musculus [6]): 19.6%
Activity (Mus musculus [7]): 6.93 mM
AUC(0-inf) [23]: 71 µg·h/mL
Vd (Rattus norvegicus [24]): 9.98 L/kg
t1/2 (Rattus norvegicus [25]): 6.46 h
Activity (Mus musculus [8]): 28%
Tmax [26]: 7.83 h
AUC(0-inf) [27]: 48.3 µg·h/mL
Cmax [28]: 2.32 µg/mL

O=C(O)C1CCc2c(c3cc(OCc4ccc(F)cc4)ccc3n2C(=O)c2ccc(Cl)cc2)C1 (centres undefined)
Activity [1]: 53.4 to 68.8%
Activity [11]: 0.11%
Activity [12]: Dose-dependent effect
Activity [13]: 20.1%

O=C(O)C1CCc2c(c3cc(OCc4ccccc4)ccc3n2C(=O)c2ccc(Cl)cc2)C1 (single isomer, unassigned; (-))
Activity (HepG2 [9]): Active
Activity [1]: 76.4 to 85.5%
Activity (HepG2 [10]): Active
Activity [11]: 12.9%
Activity [12]: Dose-dependent effect
Activity [13]: 35.6%

O=C(O)C1CCc2c(c3cc(OCc4ccccc4)ccc3n2C(=O)c2ccc(Cl)cc2)C1 (stereo in doubt; 7a) [listing 2 of 2 here]
Activity (HepG2 [9]): Active
Activity [1]: 72.9 to 82.5%
Activity (HepG2 [10]): Active
Activity [11]: 15.5%
Activity [12]: Dose-dependent effect
Activity [13]: 30.2%

O=C(O)C1CCc2[nH]c3ccc(OCc4ccccc4)cc3c2C1 (centres undefined)
Activity (HepG2 [9]): Active
Activity [1]: 48.4 to 52.3%
Activity (HepG2 [10]): Active
Activity [11]: 29%
Activity [12]: Dose-dependent effect
Activity [13]: 37.2%
